Data reported in ChEMBL document CHEMBL1139506, “Effect on K(ATP) channel activation properties and tissue selectivity of the nature of the substituent in the 7- and the 3-position of 4H-1,2,4-benzothiadiazine 1,1-dioxides” (J Med Chem, 2005).

Assays:
Rattus norvegicus [1] = species on record: Rattus norvegicus; assay: ED50/IC50 ratio was determined; format: functional
Rattus norvegicus [2] = species on record: Rattus norvegicus; assay: Concentration giving 50% relaxation of the 30 mM KCl-induced contraction of rat aortic rings (n=6); format: functional; details: Aorta, read-out: ED50 (the source's name)
Outline: (§1)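 Endothelium-denuded transverse aortic rings (3-4 mm) from fed Wistar rats (180-200 g); isometric tension by force transducer. After 60 min equilibration, contracted with 30 mM KCl; at stable tension, drug added cumulatively until maximal relaxation or up to 0.3 mM. Relaxation expressed as % of KCl contraction; ED50 (50% inhibition of KCl plateau) from dose curves; mean ± SEM (n).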

Rattus norvegicus [3] = species on record: Rattus norvegicus; assay: Concentration required for 50% inhibition of insulin release in rat pancreatic B-cells; format: functional, cell-based
Rattus norvegicus [4] = species on record: Rattus norvegicus; assay: Effect on insulin secretion from rat pancreatic islets at 10 uM concentration (n=12); format: functional
Outline: (§2)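 Islets isolated by collagenase from fed Wistar rats (180-220 g); groups of 10 preincubated 30 min, 37 °C, in bicarbonate salt medium with 2.8 mM glucose, 0.5% dialyzed albumin, O2/CO2 95:5. Then incubated 90 min, 37 °C, with 16.7 mM glucose plus drug. Insulin measured by radioimmunoassay against rat insulin standard; expressed as % of drug-free 16.7 mM glucose control; mean ± SEM (n).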

Rattus norvegicus [5] = species on record: Rattus norvegicus; assay: Effect on insulin secretion from rat pancreatic islets at 1 uM concentration (n=23); format: functional; outline: as §2
Rattus norvegicus [6] = species on record: Rattus norvegicus; assay: Concentration required for relaxation of the 30 mM KCl-induced contraction of rat aortic rings (n=4); format: functional; details: Aorta, read-out: ED50 (the source's name); outline: as §1
Rattus norvegicus [7] = species on record: Rattus norvegicus; assay: Effect on insulin secretion from rat pancreatic islets at 10 uM concentration (n=23); format: functional; outline: as §2
Rattus norvegicus [8] = species on record: Rattus norvegicus; assay: Effect on insulin secretion from rat pancreatic islets at 50 uM concentration (n=16); format: functional; outline: as §2
[9] = Ionization constant was determined; format: physicochemical
Outline: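 Ionization constant found by UV spectroscopy in aqueous buffers spanning pH 5 to 12; pKa calculated with the Debye-Hückel equation at the absorbance maximum of the basic form.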

Rattus norvegicus [10] = species on record: Rattus norvegicus; assay: Effect on insulin secretion from rat pancreatic islets at 10 uM concentration (n=15); format: functional; outline: as §2
Rattus norvegicus [11] = species on record: Rattus norvegicus; assay: Effect on insulin secretion from rat pancreatic islets at 50 uM concentration (n=21); format: functional; outline: as §2
Rattus norvegicus [12] = species on record: Rattus norvegicus; assay: Concentration giving 50% relaxation of the 30 mM KCl-induced contraction of rat aortic rings (n=10); format: functional; details: Aorta, read-out: ED50 (the source's name); outline: as §1
Rattus norvegicus [13] = species on record: Rattus norvegicus; assay: Effect on insulin secretion from rat pancreatic islets at 1 uM concentration (n=22); format: functional; outline: as §2
Rattus norvegicus [14] = species on record: Rattus norvegicus; assay: Concentration required for relaxation of the 30 mM KCl-induced contraction of rat aortic rings; format: functional; details: Aorta; outline: as §1
Rattus norvegicus [15] = species on record: Rattus norvegicus; assay: Concentration giving 50% relaxation of the 30 mM KCl-induced contraction of rat aortic rings (n=8); format: functional, Aorta; details: read-out: ED50 (the source's name); outline: as §1
Rattus norvegicus [16] = species on record: Rattus norvegicus; assay: Effect on insulin secretion from rat pancreatic islets at 50 uM concentration (n=23); format: functional; outline: as §2
Rattus norvegicus [17] = species on record: Rattus norvegicus; assay: Effect on insulin secretion from rat pancreatic islets at 1 uM concentration (n=19); format: functional; outline: as §2
Rattus norvegicus [18] = species on record: Rattus norvegicus; assay: Effect on insulin secretion from rat pancreatic islets at 50 uM concentration (n=9); format: functional; outline: as §2
Rattus norvegicus [19] = species on record: Rattus norvegicus; assay: Effect on insulin secretion from rat pancreatic islets at 1 uM concentration (n=15); format: functional; outline: as §2
Rattus norvegicus [20] = species on record: Rattus norvegicus; assay: Effect on insulin secretion from rat pancreatic islets at 10 uM concentration (n=16); format: functional; outline: as §2
Rattus norvegicus [21] = species on record: Rattus norvegicus; assay: Effect on insulin secretion from rat pancreatic islets at 10 uM concentration (n=21); format: functional; outline: as §2
Rattus norvegicus [22] = species on record: Rattus norvegicus; assay: Effect on insulin secretion from rat pancreatic islets at 1 uM concentration (n=16); format: functional; outline: as §2
Rattus norvegicus [23] = species on record: Rattus norvegicus; assay: Concentration giving 50% relaxation of the 30 mM KCl-induced contraction of rat aortic rings (n=7); format: functional; details: Aorta, read-out: ED50 (the source's name); outline: as §1
Rattus norvegicus [24] = species on record: Rattus norvegicus; assay: Effect on insulin secretion from rat pancreatic islets at 10 uM concentration (n=22); format: functional; outline: as §2
Rattus norvegicus [25] = species on record: Rattus norvegicus; assay: Effect on insulin secretion from rat pancreatic islets at 50 uM concentration (n=20); format: functional; outline: as §2
Rattus norvegicus [26] = species on record: Rattus norvegicus; assay: Effect on insulin secretion from rat pancreatic islets at 10 uM concentration (n=14); format: functional; outline: as §2
Rattus norvegicus [27] = species on record: Rattus norvegicus; assay: Concentration required for relaxation of the 30 mM KCl-induced contraction of rat aortic rings; Precipitate; format: functional; details: Aorta; outline: as §1
Rattus norvegicus [28] = species on record: Rattus norvegicus; assay: Effect on insulin secretion from rat pancreatic islets at 50 uM concentration (n=12); format: functional; outline: as §2
Rattus norvegicus [29] = species on record: Rattus norvegicus; assay: Effect on insulin secretion from rat pancreatic islets at 1 uM concentration (n=14); format: functional; outline: as §2
Rattus norvegicus [30] = species on record: Rattus norvegicus; assay: Effect on insulin secretion from rat pancreatic islets at 10 uM concentration (n=24); format: functional; outline: as §2

CCNC1=NS(=O)(=O)c2cc(C)ccc2N1
Ratio (Rattus norvegicus [1]): 84 | EC50 (Rattus norvegicus [2]): 210 µM | IC50 (Rattus norvegicus [3]): 2.5 µM | Residual insulin release (Rattus norvegicus [4]): 8.6% | Residual insulin release (Rattus norvegicus [5]): 83.8%

CCC(C)NC1=NS(=O)(=O)c2cc(C(=O)O)ccc2N1 (centres undefined)
EC50 (Rattus norvegicus [6]): > 300 µM | Residual insulin release (Rattus norvegicus [7]): 93% | Residual insulin release (Rattus norvegicus [8]): 91.2%

CC(C)NC1=NS(=O)(=O)c2cc(C(=O)O)ccc2N1
EC50 (Rattus norvegicus [6]): > 300 µM | Residual insulin release (Rattus norvegicus [7]): 96.6% | Residual insulin release (Rattus norvegicus [8]): 98.6%

CC(C)NC1=NS(=O)(=O)c2cc(C#N)ccc2N1
pKa [9]: 8.56 | EC50 (Rattus norvegicus [6]): 42.7 µM | Residual insulin release (Rattus norvegicus [10]): 82.2% | Residual insulin release (Rattus norvegicus [11]): 23.5%

CCC(C)NC1=NS(=O)(=O)c2cc(C)ccc2N1 (centres undefined)
Ratio (Rattus norvegicus [1]): 1.4 | EC50 (Rattus norvegicus [12]): 15.5 µM | IC50 (Rattus norvegicus [3]): 11.2 µM | Residual insulin release (Rattus norvegicus [7]): 50.7% | Residual insulin release (Rattus norvegicus [13]): 93.6%

CC(C)C(C)NC1=NS(=O)(=O)c2cnccc2N1 (centres undefined)
IC50 (Rattus norvegicus [14]): 154 µM | Ratio (Rattus norvegicus [1]): 35 | EC50 (Rattus norvegicus [15]): 154 µM | Residual insulin release (Rattus norvegicus [7]): 13.7% | Residual insulin release (Rattus norvegicus [16]): 8.6% | Residual insulin release (Rattus norvegicus [17]): 70.5%

CCC(C)NC1=NS(=O)(=O)c2cc(OC)ccc2N1 (centres undefined)
Ratio (Rattus norvegicus [1]): 4.4 | EC50 (Rattus norvegicus [6]): 17.5 µM | IC50 (Rattus norvegicus [3]): 4 µM | Residual insulin release (Rattus norvegicus [18]): 8.5% | Residual insulin release (Rattus norvegicus [10]): 23.4% | Residual insulin release (Rattus norvegicus [19]): 92.4%

CCNC1=NS(=O)(=O)c2cc(S(C)(=O)=O)ccc2N1
EC50 (Rattus norvegicus [6]): > 300 µM | Residual insulin release (Rattus norvegicus [20]): 91.6%

CCCNC1=NS(=O)(=O)c2ccccc2N1
EC50 (Rattus norvegicus [6]): > 300 µM | Residual insulin release (Rattus norvegicus [21]): 54.2% | Residual insulin release (Rattus norvegicus [22]): 93.8%

CCCNC1=NS(=O)(=O)c2cc([N+](=O)[O-])ccc2N1
EC50 (Rattus norvegicus [23]): 15.7 µM | Residual insulin release (Rattus norvegicus [8]): 88.9%

CCOc1ccc2c(c1)S(=O)(=O)NC(NC1CCC1)=N2
EC50 (Rattus norvegicus [6]): > 300 µM | Residual insulin release (Rattus norvegicus [20]): 84.9%

CC(C)C(C)NC1=NS(=O)(=O)c2cc([N+](=O)[O-])ccc2N1 (centres undefined)
EC50 (Rattus norvegicus [6]): 2.8 µM | Residual insulin release (Rattus norvegicus [8]): 90.4%

COC(=O)c1ccc2c(c1)S(=O)(=O)NC(NC(C)C)=N2
EC50 (Rattus norvegicus [15]; Rattus norvegicus, Aorta): > 200 µM | Residual insulin release (Rattus norvegicus [24]): 95.7% | Residual insulin release (Rattus norvegicus [25]): 94.3%

N#Cc1ccc2c(c1)S(=O)(=O)N=C(NC1CCC1)N2
EC50 (Rattus norvegicus [6]): 57.9 µM | Residual insulin release (Rattus norvegicus [10]): 102.6% | Residual insulin release (Rattus norvegicus [11]): 54.3%

CC(C)NC1=NS(=O)(=O)c2cc(C(N)=O)ccc2N1
EC50 (Rattus norvegicus [6]): 175 µM | Residual insulin release (Rattus norvegicus [7]): 76.6%

CC(C)NC1=NS(=O)(=O)c2cc(S(C)(=O)=O)ccc2N1
EC50 (Rattus norvegicus [6]): 127 µM | Residual insulin release (Rattus norvegicus [10]): 90.5%

CCOc1ccc2c(c1)S(=O)(=O)NC(NC(C)C)=N2
EC50 (Rattus norvegicus [6]): 233 µM | Residual insulin release (Rattus norvegicus [26]): 65.9%

CCC(C)NC1=NS(=O)(=O)c2ccccc2N1 (centres undefined)
ED50 (Rattus norvegicus [27]): Precipitate | Residual insulin release (Rattus norvegicus [20]): 42.7% | Residual insulin release (Rattus norvegicus [22]): 90.4%

O=S1(=O)N=C(NC2CCC2)Nc2ccccc21
ED50 (Rattus norvegicus [27]): Insoluble | Residual insulin release (Rattus norvegicus [26]): 29.8% | Residual insulin release (Rattus norvegicus [22]): 79.9%

COc1ccc2c(c1)S(=O)(=O)NC(NC1CCC1)=N2
Ratio (Rattus norvegicus [1]): 72 | EC50 (Rattus norvegicus [2]): 157 µM | IC50 (Rattus norvegicus [3]): 2.2 µM | Residual insulin release (Rattus norvegicus [10]): 14.1% | Residual insulin release (Rattus norvegicus [28]): 4% | Residual insulin release (Rattus norvegicus [29]): 71.3%

CCNC1=NS(=O)(=O)c2cc(OCC)ccc2N1
EC50 (Rattus norvegicus [6]): 162 µM | Residual insulin release (Rattus norvegicus [30]): 75%
